The values below come from ChEMBL document CHEMBL1124918, “Synthesis and evaluation of alpha-[[(2-haloethyl)amino]methyl]-2- nitro-1H-imidazole-1-ethanols as prodrugs of alpha-[(1-aziridinyl)methyl]-2- nitro-1H-imidazole-1-ethanol (RSU-1069) and its analogues which are radiosensitizers and bioreductively activated cytotoxins” (J Med Chem, 1990).

Data set [1] concerns V79. Put plainly: Concentration which reduced survival to 1% following incubation 3 hours with V79 mammalian cells under aerobic (Cair) conditions. Particulars: Cricetulus griseus. Type of data set: functional, cell-based. An outline of the steps: (§1)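 Chinese hamster V79-379A cells, 1.5 × 10⁶ per glass bottle, grown to confluency over 48 h. Exposed for 3 h at 37 °C to a range of agent concentrations in growth medium (pH 7.4), under aerobic or hypoxic conditions. Cells then trypsinized, diluted and plated for colony formation. The ratio is aerobic over hypoxic concentration.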

Data set [2] can be described thus: Ratio of concentration which reduced V79 cell survival to 1% under aerobic conditions to that of hypoxic conditions. Format: functional. An outline of the steps:
as §1

Data set [3] relates to V79. Put plainly: Concentration which reduced survival to 1% following incubation 3 hours with V79 mammalian cells under hypoxic (Cnitrogen) conditions. Particulars: Cricetulus griseus. Format: functional, cell-based. An outline of the steps: as §1
Data set [4] deals with Mus musculus. Kind of data set: Maximum tolerated dose was determined for compound administered intraperitoneally as a suspension in arachis oil in C3H/He mice. Format: functional.
Data set [5] is described as follows: Half-life at pH of 5.5-6.0 at 23 degree Centigrade. Format: ADME. Particulars: pH 5.5. An outline of the steps:
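Agent (0.2–0.5 mM) incubated in PBS, with or without NaHCO₃ (24–107 mM), pH adjusted right after preparation, at 23 °C. Aliquots taken over time and checked for loss by isocratic HPLC on a CN column, UV at 313 nm. Mobile phase was 10–25% methanol in 10 mM KH₂PO₄, pH 3.0.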

Data set [6] relates to Mus musculus. Put plainly: Maximum tolerated dose was determined for compound administered intraperitoneally in C3H/He mice. Format: functional. An outline of the steps: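 Female C3H/He mice, 8–12 weeks old, bearing KHT sarcoma. Given ip within 10 min, 0.5 mL/25 g (1 mL/25 g if solubility-limited). Escalating single doses to groups of 2–3 mice; MTD is the highest dose without severe or persistent clinical signs or death within 24 h.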

The nature of data set [7]: Half-life at pH of 5.5-6.0 at 4 degree Centigrade. The conditions noted are these: pH 5.5-6.0.
Data set [8] can be described thus: Half-life at pH of 7.0 at 4 degree Centigrade. The conditions noted are these: pH 7. Format: ADME. An outline of the steps:
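Agent (0.2–0.5 mM) incubated in PBS at pH 7.0 and 4 °C, with pH adjusted right after the solution was made. Aliquots taken at set times were analysed by isocratic HPLC on a CN column, with UV detection at 313 nm. Mobile phase was 10–25% methanol in 10 mM KH2PO4, pH 3.0, at 2 mL min⁻¹. Half-life came from loss of parent compound.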

In the case of `O=[N+]([O-])c1nccn1CC(O)CNCCO` (centres undefined), the results for the Concentration in the data set with V79 [1] and in the data set with V79 [3] were 70 mM and 3.5 mM, respectively. Also, the Ratio in data set [2] is given as 20.
In the case of `CC1(C)N(CC(O)Cn2ccnc2[N+](=O)[O-])C1(C)C` (centres undefined), the MTD with Mus musculus [4] was 1.5 mM/kg.
On to `Br.O=[N+]([O-])c1nccn1CC(O)CNCCBr` (centres undefined), for which the half-life in data set [5] was 30 min. Besides, the Concentration with V79 [1] is 2.3 mM; with V79 [3] it was 0.09 mM. In addition, in data set [2], the Ratio turned out to be 25.5. Besides, the MTD in the data set with Mus musculus [6] came to 1 mM/kg.
For the molecule `CC(C)(Cl)C(C)(C)NCC(O)Cn1ccnc1[N+](=O)[O-].Cl` (centres undefined), in data set [7], the half-life was below 2 min. Also, the MTD with Mus musculus [6] came to 1.3 mM/kg.
Consider `Br.CC(C)(CBr)NCC(O)Cn1ccnc1[N+](=O)[O-]` (centres undefined), for which, in data set [7], the half-life is below 5 min. This molecule also displayed an MTD in the data set on Mus musculus [6] of 1 mM/kg.
For `C[C@@H]1[C@H](C)N1CC(O)Cn1ccnc1[N+](=O)[O-]` (some centres undefined), the MTD in the data set on Mus musculus [6] was determined as 3 mM/kg.
Still for that read-out and setting: next, `CCNCC(O)Cn1ccnc1[N+](=O)[O-]` (centres undefined): 3.9 mM/kg.
In data set [5], `C[C@@H](Cl)[C@@H](C)NCC(O)Cn1ccnc1[N+](=O)[O-].Cl` (some centres undefined) yielded a half-life of 120 min. Besides, in the data set on Mus musculus [6], the MTD is 3 mM/kg.
As for `Cl.F.O=[N+]([O-])c1nccn1CC(O)CNCCF` (centres undefined), the Concentration in the data set with V79 [1] came to 35 mM; with V79 [3] it was 2.5 mM. For the same molecule, the Ratio in data set [2] worked out at 14.
In the case of `O=[N+]([O-])c1nccn1CC(O)CN1CC1` (centres undefined), the values for the Concentration in the data set with V79 [1] and in the data set on V79 [3] were 0.3 mM and 0.003 mM, respectively. In addition, the Ratio in data set [2] is recorded as 100. The MTD in the data set with Mus musculus [6] worked out at 0.4 mM/kg.
Take `CC(C)(CCl)NCC(O)Cn1ccnc1[N+](=O)[O-].Cl` (centres undefined): in data set [7], the half-life is 76 min. In addition, the MTD with Mus musculus [6] stood at 0.8 mM/kg.
On to `I.O=[N+]([O-])c1nccn1CC(O)CNCCI` (centres undefined), for which the Concentration in the data set with V79 [1] was 2.4 mM; in the data set with V79 [3] it was 0.08 mM. The Ratio in data set [2] was found to be 30.
Regarding `Br.C[C@@H](Br)[C@@H](C)NCC(O)Cn1ccnc1[N+](=O)[O-]` (some centres undefined), in data set [8], the half-life is 30 min. Moreover, the MTD with Mus musculus [6] amounted to 1 mM/kg.
In turn, `Br.CC(C)(Br)C(C)(C)NCC(O)Cn1ccnc1[N+](=O)[O-]` (centres undefined) displayed a half-life in data set [7] below 2 min. The MTD with Mus musculus [6] was determined as 0.7 mM/kg.
For `Cl.O=[N+]([O-])c1nccn1CC(O)CNCCCl` (centres undefined), the half-life is above 300 min in data set [5] and around 280 min in data set [8]. Further, the Concentration in the data set on V79 [1] worked out at 5 mM; in the data set on V79 [3], 0.35 mM. For the same molecule, the Ratio in data set [2] came out at 14.3. For the same molecule, the MTD in the data set on Mus musculus [6] was 1.5 mM/kg.

One may read the half-life as the time needed for the level to fall by half in the phase considered. A low value points to rapid decline.
